Measurements: the EternaBench riboswitch data

Tested on: MS2 coat protein
Test: apparent Kd, MS2 coat protein; higher = weaker binding; RNA-MaP array; theophylline 2 mM where present
In short: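 The apparent Kd is reported as the median of filtered per-cluster binding-curve fits. To get these curves, designs transcribed by stalled E. coli RNA polymerase on Illumina sequencing-chip clusters were titrated with SNAP-549-labelled MS2 coat protein from 0.7 or 1.5 nM, doubling to 3 µM. Titrations were run without and then with constant ligand in 100 mM Tris-HCl pH 7.5, 80 mM KCl, 4 mM MgCl2, BSA, DTT, yeast tRNA and Tween-20, and green signal was normalised to red-channel RNA signal and control-cluster median Fmax.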

[1] = designed as: OFF switch for theophylline, no ligand
[2] = ligand present: theophylline, designed as: OFF switch for theophylline
[3] = designed as: ON switch for theophylline, no ligand
[4] = ligand present: theophylline, designed as: ON switch for theophylline

Row | Sequence | apparent Kd [1] [nM] | apparent Kd [2] [nM] | apparent Kd [3] [nM] | apparent Kd [4] [nM]
1 | CGGUUUGUGAUGGAUACCAGCAGAGAAAACGUUUAUCCUAACAUGAGGAUCACCCAUGUAUGCCCUUGGCAGCUGUUGUGGGCUG | 44.7 | 45.6 | – | –
2 | ACAUGAGGAUCACCCAUGUUCCUCAUUGAUACCAGUGAAUUUAGACGCCCUUGGCAGCGAGUUUUUGAAGAAGAAGUUUUUUUUU | 545 | 1080 | – | –
3 | AAGGUGAUCCGUGAUACCAGCUCAACAUGAGGAUCACCCAUGUAACGGACGAAAGUCCGGAGCCCUUGGCAGCACGGUAAUAAUA | – | – | 11.2 | 11.4
4 | ACCAUGUAAUCAGAUACCAGACAUCUUUUAAAUCAUAUUACAUGAGGAUCACCCAUGUUGGUCCCUUGGCAGCUGAAAUAUUUCA | – | – | 356 | 109
5 | UAUAUUGUGAUGGAUACCAGCAGAGAAAACGUUUAUCCUAACAUGAGGAUCACCCAUGUAUGCCCUUGGCAGCUGUUGUGAUAUA | 71.4 | 46.9 | – | –
6 | GGUAGCAGGACUGAUACCAGUCCAGCGAAUCAUACGACGCAACAUGAGGAUCACCCAUGUGACCCUUGGCAGCAGUCUGCUACCG | – | – | 25.4 | 12.8
7 | ACGACGCAUAGUGAUACCAGUAGAACAUGAGGAUCACCCAUGUCUGUGGCGCUCCGCCUCUGCCCUUGGCAGCACUAUGCGUCAG | – | – | 12.4 | 18.6
8 | AACCGAGGCUAUCCUCUCCGCCUAUGUGAUACCAGAAUAAUUUUAUUCCCUUGGCAGCAUGACAUGAGGAUCACCCAUGUCUCUU | – | – | 17.6 | 20.3
9 | CCUAGCACACAUGAUACCAGCGACAUGAGGAUCACCCAUGUACGGCGUGUAUCGCAAGGUUGCCCUUGGCAGCAUGAUAGUGCUG | 14.4 | 182 | – | –
10 | UCCUCAUGGCAUGAUACCAGACCUAACAUGAGGAUCACCCAUGUAUCAGGCAAUUGUUACGUCCCUUGGCAGCAUGUAUGCCGAC | – | – | 70.2 | 138
11 | AGUACACGAACUGAUACCAGCCGGACAUGAGGAUCACCCAUGUCCUACCUCUGUUCGGUUGGCCCUUGGCAGCAGUUCGUGUACA | – | – | 81.6 | 121
12 | CUUGUCGUAACUGAUACCAGUGUACUGACAUGAGGAUCACCCAUGUUGGGUUUUGUUGUACACCCUUGGCAGCAGAAUCGAUAAG | 73.8 | 121 | – | –
13 | AACAUGAGGAUUGAUACCAGUCCAUGAGGAUCACAUGAGGAUCACCCAUGUGGAACAUGAGGCCCUUGGCAGCAGUACAACAUGA | – | – | 15.6 | 11
14 | GUUAUAUUAAUUGAUACCAGCGAGAAAACAUGAGGAUCACCCAUGUUCGCCCAUGUUAAGCGCCCUUGGCAGCAAUUUUAUUAGC | 30.6 | 91.6 | – | –
15 | UGGCAGGAGUGAUCCUCCUGCCAAGGUGAUACCAGCAUCGAAAGAUGCCCUUGGCAGCACCAACAUGAGGAUCACCCAUGUAAUA | – | – | 108 | 47.9
16 | UUUACAUGAGGAUCACCCAUGUGCCAUGAUACCAGACAUGAAAAUGUCCCUUGGCAGCAUGAAUGAUUCAUAGGAUAAUUAUGGG | – | – | 99.2 | 98.8
17 | AGACAUGAGGAUCACCCAUGUAGCAUGGAUACCAGAUGUAGAUUAGUCCCUUGGCAGCUGUGGUAAAGUGAUGCAUUGCUCCUAG | 49.2 | 47.4 | – | –
18 | AACCGAGGCUAUCCACAAAGAAAAUGUGAUACCAGAAUAAUUUUAUUCCCUUGGCAGCAUGACAUGAGGAUCACCCAUGUGUCUU | – | – | 32.3 | 35.6
19 | AGCGACAUGCAUGAUACCAGCUACAUGAGGAUCACCCAUGUACGUCAGUAAUGACUGUGUAGCCCUUGGCAGCAUAGAGCAUGUA | 17.5 | 44.5 | – | –
20 | GAUGAACUAUUUGAUACCAGACUACAUGAGGAUCACCCAUGUGAGUUUCCUCCUCUGCCAGUCCCUUGGCAGCAAAUAGUUUAUC | 56.5 | 148 | – | –
21 | GAUAGUUGAUGGGAUACCAGCCUACACAUGAGGAUCACCCAUGUGAUUCGUGUACGACUGGGCCCUUGGCAGCCCAUAUUGUGUA | – | – | 107 | 55.1
22 | ACAUGAGGAUCACCCAUGUUCCUCAUUGAUACCAGUGAAUUUAGACGCCCUUGGCAGCGAGUUUUUUAAGAAGAAGUUUUUUUUU | 421 | 1110 | – | –
